In ChEMBL document CHEMBL1139961, “Synthesis and evaluation of isoxazole derivatives as lysophosphatidic acid (LPA) antagonists” (Bioorg Med Chem Lett, 2007):

Assays:
[1] = target: Lysophosphatidic acid receptor 1 (Homo sapiens, UniProt Q92633); assay: Antagonist activity at human recombinant LPA1 receptor expressed in CHOK1 cells assessed as inhibition of lysophosphatidic acid-induced intracellular calcium influx; assay type: functional, cell-based, CHO-K1
Summary of the method: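 LPA1-transfected CHO-K1 cells grown in aMEM/F12 with 400 µg/ml Zeocin and 7% FBS. Loaded with Fluo-3 AM in 20 mM Hepes/HBSS/2.5 mM probenecid, 1 h, 37 °C. Washed, resuspended with 0.1% BSA, 24,000 cells/well. FLIPR fluorescence (ex 488/em 540 nm) read before and after compound addition, with or without 1 µM LPA. IC50 is the mean of at least two runs.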

[2] = target: Lysophosphatidic acid receptor 1 (Rattus norvegicus, UniProt P61794); assay: Antagonist activity at LPA1 receptor in rat hepatic stellate cells assessed as inhibition of lysophosphatidic acid-induced intracellular calcium influx; assay type: functional, cell-based
Chain of Lysophosphatidic acid receptor 1 (Rattus norvegicus, UniProt P61794) (P61794 whole entry): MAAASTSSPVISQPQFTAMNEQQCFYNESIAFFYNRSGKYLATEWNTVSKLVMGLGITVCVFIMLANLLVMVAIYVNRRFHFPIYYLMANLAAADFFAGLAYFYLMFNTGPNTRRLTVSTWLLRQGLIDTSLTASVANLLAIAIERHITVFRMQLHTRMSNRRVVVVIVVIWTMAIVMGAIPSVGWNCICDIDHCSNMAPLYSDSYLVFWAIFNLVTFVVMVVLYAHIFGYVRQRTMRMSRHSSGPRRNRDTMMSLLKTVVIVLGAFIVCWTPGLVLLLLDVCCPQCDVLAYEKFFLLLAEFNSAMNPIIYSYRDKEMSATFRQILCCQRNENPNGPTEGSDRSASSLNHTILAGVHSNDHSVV
Summary of the method: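 Stellate cells isolated from male Wistar rat liver, seeded overnight at 24,000 cells/well. Loaded with 4 µM Fluo-3 AM in buffer (0.1% BSA, 20 mM Hepes, HBSS, 2.5 mM probenecid), 37 °C, 1 h, then FLIPR Ca2+ read. Test substance added with LPA at 5 µM final. LPA without compound = 100%, no LPA = 0%. IC50 is the mean of at least two runs.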

Chain of Lysophosphatidic acid receptor 1 (Homo sapiens, UniProt Q92633) (Q92633 whole entry): as the sequence (P61794 whole entry) above, with A4I, S8I, Q22P, Y40H, V61I, D193E, H194N, V269I, N331S, N335T counted along it

Row | IC50 [1] [nM] | IC50 [2] [nM] | Compound
1 | 430 | 74 | CC(OC(=O)Nc1conc1-c1ccc(CSCCS(=O)(=O)O)cc1)c1ccccc1Cl (centres undefined)
2 | > 40000 | > 20000 | CC(OC(=O)Nc1ccccc1-c1ccc(CSCCC(=O)O)cc1)c1ccccc1Cl (centres undefined)
3 | 200 | 72 | CC(OC(=O)Nc1conc1-c1ccc(CCCCC(=O)O)cc1)c1ccccc1Cl (centres undefined)
4 | 370 | 120 | CC(OC(=O)Nc1conc1-c1ccc(CCC(C)(C)CC(=O)O)cc1)c1ccccc1Cl (centres undefined)
5 | 140 | 73 | CC(OC(=O)Nc1conc1-c1ccc(NC(=O)CCC(=O)O)cc1)c1ccccc1Cl (centres undefined)
6 | 260 | 81 | CC(OC(=O)Nc1cnoc1-c1ccc(CSCCC(=O)O)cc1)c1ccccc1Cl (centres undefined)
7 | 220 | 49 | CC(OC(=O)Nc1conc1-c1ccc(CSCCC(=O)O)cc1)c1ccccc1Cl (centres undefined)
8 | 130 | 100 | CC(OC(=O)Nc1conc1-c1ccc(CCSCC(=O)O)cc1)c1ccccc1Cl (centres undefined)
9 | 170 | 56 | CC(OC(=O)Nc1conc1-c1ccc(CSCCC(=O)O)cc1)C1=C(Cl)CCCC1 (centres undefined)
10 | 130 | 29 | CC(OC(=O)Nc1conc1-c1ccc(CSCCC(=O)O)cc1)C1=C(Cl)CCC1 (centres undefined)
11 | 510 | 160 | Cc1noc(-c2ccc(CSCCC(=O)O)cc2)c1NC(=O)OC(C)c1ccccc1Cl (centres undefined)
12 | 280 | 110 | CC(OC(=O)Nc1conc1-c1ccc(CS(=O)(=O)CCC(=O)O)cc1)c1ccccc1Cl (centres undefined)
